Measured values from different studies.
Each line is one published result; the experiments were not run side by side.
Target: MAP/microtubule affinity-regulating kinase 4 (MARK4, Homo sapiens, UniProt Q96L34)
One construct used (Q96L34 1-752): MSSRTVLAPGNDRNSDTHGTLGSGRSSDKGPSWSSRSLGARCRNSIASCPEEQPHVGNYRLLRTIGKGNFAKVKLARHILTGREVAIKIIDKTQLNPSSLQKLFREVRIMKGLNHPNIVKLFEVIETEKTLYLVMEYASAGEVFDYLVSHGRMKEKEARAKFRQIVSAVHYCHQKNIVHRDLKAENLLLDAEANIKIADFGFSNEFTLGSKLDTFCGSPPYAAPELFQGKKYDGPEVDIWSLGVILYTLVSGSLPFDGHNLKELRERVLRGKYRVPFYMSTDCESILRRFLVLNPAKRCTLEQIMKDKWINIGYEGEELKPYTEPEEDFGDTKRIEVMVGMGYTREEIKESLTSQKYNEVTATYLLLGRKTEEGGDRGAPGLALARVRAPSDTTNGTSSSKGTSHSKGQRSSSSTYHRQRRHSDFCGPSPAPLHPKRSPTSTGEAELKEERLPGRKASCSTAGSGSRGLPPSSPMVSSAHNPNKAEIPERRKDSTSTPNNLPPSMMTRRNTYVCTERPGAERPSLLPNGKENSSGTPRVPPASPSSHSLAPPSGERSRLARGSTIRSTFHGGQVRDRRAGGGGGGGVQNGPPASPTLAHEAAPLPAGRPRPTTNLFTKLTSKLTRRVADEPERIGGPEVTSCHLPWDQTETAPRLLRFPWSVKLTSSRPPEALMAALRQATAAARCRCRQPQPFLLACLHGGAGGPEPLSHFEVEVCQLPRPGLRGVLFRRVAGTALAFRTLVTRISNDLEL

F[C@@H]1CCN(c2nccc(-c3cnn4ncccc34)n2)C1  remaining binding (binding; 1 µM): 100%
COc1ncc2cc3ccccc3nc2c1C#N  remaining binding (cell-free assay; competition with immobilised ligand; 5 µM): 64%
CC(=O)Nc1c(C(C)=O)c(=O)n(C)c2nc(-c3ccc(Cl)cc3Cl)c(-c3ccc(Cl)cc3)cc12  remaining binding (cell-free assay; competition with immobilised ligand; 1 µM): 100%
CN(C)c1nccc(-c2cnn3ncccc23)n1  remaining binding (binding; 1 µM): 100%
COc1cc(-c2cn(C3CCc4ccccc4N(CC(F)(F)F)C3=O)nn2)ccc1-n1ccc(C)n1 (centres unmarked)  remaining binding (cell-free assay; competition with immobilised ligand; 1 µM): 100%
c1cncc(-c2cccc(Nc3nccc(NC4CCCCC4)n3)c2)c1  remaining binding (binding; competition with immobilised ligand; 10 µM): 80%
CCCOc1ccc([C@H]2[C@H](C(=O)O)[C@@H](c3ccc4c(c3)OCO4)CN2CC(=O)Nc2c(CC)cccc2CC)cc1  remaining binding (cell-free assay; competition with immobilised ligand; 1 µM): 97%
N[C@H]1CCN(c2nccc(-c3cnn4ncccc34)n2)C1  remaining binding (binding; 1 µM): 100%
O=C(c1ccc(Nc2ncc(Cl)c(-c3cc4ccccc4s3)n2)cc1)N1CCC(N2CCCC2)CC1  remaining binding (binding; competition with immobilised ligand; 1 µM): 28%
CCN1CCN(Cc2ccc(C(=O)Nc3ccc(C)c(Oc4ccc5c(c4)CC(=O)N5)c3)cc2C(F)(F)F)CC1  remaining binding (binding; competition with immobilised ligand; 1 µM): 88%
Nc1c(C(=O)NCc2ccc(C(=O)NCCCC3CCCCC3)cc2)cnn1-c1ccccc1  remaining binding (cell-free assay; competition with immobilised ligand; 0.1 µM): 76%
CC1CCCN1c1nccc(-c2cnn3ncccc23)n1 (centres unmarked)  remaining binding (binding; 1 µM): 98%
O=C(Nc1c[nH]nc1C(=O)NC1CCNCC1)c1cc(F)cc(F)c1  remaining binding (binding; competition with immobilised ligand; 1 µM): 100%
CC(=O)c1c(NS(C)(=O)=O)c2cc(-c3ccc(Cl)cc3)c(-c3ccc(Cl)cc3Cl)nc2n(C)c1=O  remaining binding (cell-free assay; competition with immobilised ligand; 1 µM): 100%
O=C(c1ccc(Nc2nccc(-c3cc4ccccc4s3)n2)cc1)N1CCC(N2CCCC2)CC1  remaining binding (binding; competition with immobilised ligand; 1 µM): 84%
C[C@@H]1CCN(c2nccc(-c3cnn4ncccc34)n2)C1  remaining binding (binding; 1 µM): 100%
Cc1c(NC(=O)c2cc(C(N)=O)nc3cc(F)ccc23)c(C(F)(F)F)nn1Cc1ccc(C(C)(C)C)cc1  remaining binding (cell-free assay; competition with immobilised ligand; 1 µM): 97%
Cc1cnc(Nc2ccc(C(=O)N3CCC(N4CCCC4)CC3)cc2)nc1-c1cc2ccccc2s1  remaining binding (binding; competition with immobilised ligand; 1 µM): 35%
CNC(=O)[C@@H]1CC[C@@H](n2c(-c3ccc4cnccc4c3)nc3ccc(C(=O)NCc4cccc(C(N)=O)c4)cc32)C1  remaining binding (binding; competition with immobilised ligand; 1 µM): 98%
CN(C)c1ncc(F)c(-c2cnn3ncccc23)n1  remaining binding (binding; 1 µM): 100%
